Measured values as given in paper PMC9306620 (Clinical Pharmacology in Drug Development, 2022).
Where “and” joins values, the source holds several entries; their conditions need not be identical. Equal entries are not always repeated. Where two headings read alike, the source gives them in different places.

Assays:
[1] = format: in vivo, healthy participants; conditions: 200 mg, moderate-fat meal; for AUC(0-t) / AUC(0-inf) / Cmax: human, plasma, oral, geometric LS mean, part 1, analysis of variance, n = 18; for AUC(0-t): AUC0-t; for AUC(0-inf): AUC0-∞
Outline: (§1)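 Randomized, open-label, single-dose crossover in healthy adults aged 18–55, with periods separated by a ≥7-day washout. Each oral 200 mg dose was given as two 100-mg units. Plasma was sampled 40 min predose and 1–96 h postdose and assayed by UHPLC-MS/MS. Noncompartmental parameters used actual sampling times. ln-AUC0-t, AUC0-∞ and Cmax were analysed by linear mixed-effects model (treatment, period, sequence fixed; participant random) with 90% CIs.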

[2] = Part 2: food effect on plasma pharmacokinetics of the tablet formulation; format: in vivo, healthy participants; conditions: for AUC(0-t) / AUC(0-inf) / Cmax: human, plasma, oral, 200 mg, geometric LS mean, part 2, analysis of variance; for AUC(0-t): AUC0-t; for AUC(0-inf): AUC0-∞
Outline: as §1

[3] = Part 1: safety and tolerability; format: in vivo, healthy participants; conditions: N = 18
Outline: (§2)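 Safety followed a single oral 200 mg dose given as two 100-mg capsules or tablets. Adverse events, clinical laboratory tests, vital signs, 12-lead ECG and physical examination were monitored. The safety population was all participants receiving ≥1 dose, summarized descriptively by treatment. AEs occurring later than last treatment + 5 days were not counted. The investigator assessed each AE for drug relatedness.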

[4] = Part 2: safety and tolerability; format: in vivo, healthy participants; conditions: for Adverse events: abdominal distention (drug related) / Adverse events: anxiety / Adverse events: any event / Adverse events: diarrhea (drug related) / Adverse events: dysmenorrhea / Adverse events: eye irritation / Adverse events: rash maculopapular (drug related, led to withdrawal): part 2, tablet 200 mg
Outline: as §2

[5] = cited from earlier work
HIV-1 = conditions: 200-mg dose, treatment-naive adults with HIV-1, phase IIa; cited from earlier work
[6] = system: uridine diphosphate glucuronosyltransferase 1A1; conditions: in vitro; cited from earlier work
[7] = system: organic anion-transporting polypeptide 1B3; conditions: in vitro; cited from earlier work
HIV-1 subtypes = conditions: in vitro; cited from earlier work
[8] = drug interaction studies; cited from earlier work
[9] = tablet 200 mg, high fat, n = 21
[10] = tablet 200 mg, moderate fat, n = 20
[11] = tablet 200 mg, high fat vs fasted, part 2
[12] = tablet 200 mg, moderate fat vs fasted, part 2

AUC(0-t) ([1]; capsule): 33700 ng·h/mL | AUC(0-t) ([1]; tablet): 33800 ng·h/mL | AUC(0-inf) ([1]; capsule): 36900 ng·h/mL | AUC(0-inf) ([1]; tablet): 36900 ng·h/mL | Cmax ([1]; capsule): 1200 ng/mL | Cmax ([1]; tablet): 1310 ng/mL | AUC0-t, geometric LS mean ratio ([1]; tablet vs capsule, part 1): 1.00 | AUC0-∞, geometric LS mean ratio ([1]; tablet vs capsule, part 1): 0.998 | Cmax, geometric LS mean ratio ([1]; tablet vs capsule, part 1): 1.09 | AUC(0-t) ([2]; tablet 200 mg, fasted, n = 13): 12200 ng·h/mL | AUC(0-t) [2, 9]: 34100 ng·h/mL | AUC(0-t) [2, 10]: 38500 ng·h/mL | AUC(0-inf) ([2]; tablet 200 mg, fasted, n = 10): 14200 ng·h/mL | AUC(0-inf) [2, 9]: 36900 ng·h/mL | AUC(0-inf) [2, 10]: 41600 ng·h/mL | Cmax ([2]; tablet 200 mg, fasted, n = 13): 351 ng/mL | Cmax [2, 9]: 1080 ng/mL | Cmax [2, 10]: 1440 ng/mL | AUC0-t, geometric LS mean ratio compared with fasted conditions [2, 11]: 2.79 | AUC0-∞, geometric LS mean ratio compared with fasted conditions [2, 11]: 2.59 | Cmax, geometric LS mean ratio compared with fasted conditions [2, 11]: 3.08 | mean Cmax, fold higher than under fasted conditions ([2]; tablet 200 mg, high-fat conditions, part 2): ~3 fold | AUC0-t, geometric LS mean ratio compared with fasted conditions [2, 12]: 3.15 | AUC0-∞, geometric LS mean ratio compared with fasted conditions [2, 12]: 2.93 | Cmax, geometric LS mean ratio compared with fasted conditions [2, 12]: 4.10 | mean estimate for CL/F, lower than under fasted conditions ([2]; tablet 200 mg, moderate- or high-fat conditions, part 2): > 60% | mean Cmax, fold higher than under fasted conditions ([2]; tablet 200 mg, moderate-fat conditions, part 2): ≈ 4 fold | t1/2, arithmetic mean (SD) ([2]; tablet, single dose 200 mg, fasted conditions, part 2, n = 10): 25.9 (3.33) hour | t1/2, arithmetic mean (SD) ([2]; tablet, single dose 200 mg, high-fat conditions, part 2, N = 21): 25.1 (4.18) hour | t1/2, geometric mean (%CVb) ([2]; tablet, single dose 200 mg, moderate-fat conditions, part 2, N = 20): 24.9 (18.0) hour
SMILES: C=C(C)[C@@H]1CC[C@]2(NCCN3CCS(=O)(=O)CC3)CC[C@]3(C)[C@H](CC[C@@H]4[C@@]5(C)CC=C(C6=CC[C@@](CF)(C(=O)O)CC6)C(C)(C)[C@@H]5CC[C@]43C)[C@@H]12 [GSK3640254]
Adverse events: abdominal distention (drug related) ([3]; part 1, capsule 200 mg): 0 n (%) | Adverse events: anxiety ([3]; part 1, capsule 200 mg): 0 n (%) | Adverse events: diarrhea (drug related) ([3]; part 1, capsule 200 mg): 0 n (%) | Adverse events: dysmenorrhea ([3]; part 1, capsule 200 mg): 0 n (%) | Adverse events: eye irritation ([3]; part 1, capsule 200 mg): 0 n (%) | Adverse events: rash maculopapular (drug related, led to withdrawal) ([3]; part 1, capsule 200 mg): 0 n (%) | Adverse events: abdominal distention (drug related) ([3]; part 1, tablet 200 mg): 0 n (%) | Adverse events: anxiety ([3]; part 1, tablet 200 mg): 0 n (%) | Adverse events: any event ([3]; part 1, tablet 200 mg): 1 (6) n (%) | Adverse events: diarrhea (drug related) ([3]; part 1, tablet 200 mg): 0 n (%) | Adverse events: dysmenorrhea ([3]; part 1, tablet 200 mg): 0 n (%) | Adverse events: eye irritation ([3]; part 1, tablet 200 mg): 1 (6%) n (%) and 1 (6) n (%) | Adverse events: rash maculopapular (drug related, led to withdrawal) ([3]; part 1, tablet 200 mg): 0 n (%) | Adverse events: abdominal distention (drug related) ([4]; fasted, N = 19): 0 n (%) | Adverse events: anxiety ([4]; fasted, N = 19): 0 n (%) | Adverse events: any event ([4]; fasted, N = 19): 0 n (%) | Adverse events: diarrhea (drug related) ([4]; fasted, N = 19): 0 n (%) | Adverse events: dysmenorrhea ([4]; fasted, N = 19): 0 n (%) | Adverse events: eye irritation ([4]; fasted, N = 19): 0 n (%) | Adverse events: rash maculopapular (drug related, led to withdrawal) ([4]; fasted, N = 19): 0 n (%) | Adverse events: abdominal distention (drug related) ([4]; high fat, N = 21): 1 (5) n (%) | Adverse events: anxiety ([4]; high fat, N = 21): 1 (5) n (%) | Adverse events: any event ([4]; high fat, N = 21): 5 (24%) n (%) and 5 (24) n (%) | Adverse events: diarrhea (drug related) ([4]; high fat, N = 21): 2 n (%) and 2 (10) n (%) | Adverse events: dysmenorrhea ([4]; high fat, N = 21): 1 (5) n (%) | Adverse events: eye irritation ([4]; high fat, N = 21): 0 n (%) | Adverse events: rash maculopapular (drug related, led to withdrawal) ([4]; high fat, N = 21): 1 (5) n (%) | Adverse events: abdominal distention (drug related) ([4]; moderate fat, N = 20): 0 n (%) | Adverse events: anxiety ([4]; moderate fat, N = 20): 0 n (%) | Adverse events: any event ([4]; moderate fat, N = 20): 0 n (%) | Adverse events: diarrhea (drug related) ([4]; moderate fat, N = 20): 0 n (%) | Adverse events: dysmenorrhea ([4]; moderate fat, N = 20): 0 n (%) | Adverse events: eye irritation ([4]; moderate fat, N = 20): 0 n (%) | Adverse events: rash maculopapular (drug related, led to withdrawal) ([4]; moderate fat, N = 20): 0 n (%) | participants reporting AEs considered related to the study treatment ([4]; part 2, tablets 200 mg, high-fat conditions): 10% | highest incidence of adverse events ([4]; tablet 200 mg, high-fat conditions): 24% | estimated half-life ([5]; 200-mg dose, healthy participants): approximately 22.6 hours | tolerability ([5]; phase I studies in healthy participants, headache most common AE): generally well tolerated | reduction in plasma HIV-1 RNA (HIV-1): approximately 2 log10 | inhibition of uridine diphosphate glucuronosyltransferase 1A1 [6]: inhibitor | inhibition of organic anion-transporting polypeptide 1B3 [7]: inhibitor | inhibition across various HIV-1 subtypes (HIV-1 subtypes): broad‐spectrum potent inhibition | effect on the pharmacokinetics of combined oral contraceptives [8]: no meaningful effect | effect on the pharmacokinetics of dolutegravir [8]: no meaningful effect | effect on the pharmacokinetics of tenofovir alafenamide [8]: no meaningful effect
